Measurements as given in ChEMBL document CHEMBL1148770, “Conformation-activity relationship of neuropeptide S and some structural mutants: helicity affects their interaction with the receptor” (J Med Chem, 2007).
Square brackets hold non-standard residues; d marks the D form. Peptide text beside a SMILES is read from it. Aib = CC(C)(N)C(=O)O

Legend:
[1] = molecular target: T1, Neuropeptide S receptor (Mus musculus, UniProt Q8BZP8); experiment: Agonist activity at mouse recombinant NPSR expressed in HEK293 cells assessed as calcium mobilization; assay type: functional, cell-based
T1 sequence (Q8BZP8 whole entry): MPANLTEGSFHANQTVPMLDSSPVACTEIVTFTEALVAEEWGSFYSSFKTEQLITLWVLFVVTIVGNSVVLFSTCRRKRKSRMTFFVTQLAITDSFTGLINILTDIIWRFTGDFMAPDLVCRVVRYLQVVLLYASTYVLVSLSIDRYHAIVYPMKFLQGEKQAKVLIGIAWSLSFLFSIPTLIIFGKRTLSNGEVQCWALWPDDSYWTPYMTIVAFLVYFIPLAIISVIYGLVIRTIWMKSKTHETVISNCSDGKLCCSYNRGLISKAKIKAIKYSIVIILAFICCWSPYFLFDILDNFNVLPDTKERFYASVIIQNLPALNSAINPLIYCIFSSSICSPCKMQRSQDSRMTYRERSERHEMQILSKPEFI
Procedure, shortened: (§1)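 HEK293 cells stably expressing mouse NPSR, grown in DMEM/10% FBS/2 mM glutamine/hygromycin at 37 °C, 5% CO2. Seeded 50,000 cells/well on poly-D-lysine; next day loaded 30 min at 37 °C with 3 µM Fluo-4 AM, 2.5 mM probenecid, 0.01% pluronic acid. Read in HBSS/20 mM HEPES/probenecid/Brilliant Black at ≈22 °C on FlexStation; peak fluorescence change as % baseline; logistic fit; ≥4 experiments in duplicate.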

[2] = molecular target: T2, Neuropeptide S receptor (Mus musculus) (UniProt Q8BZP8); experiment: Agonist activity at mouse recombinant NPSR expressed in HEK293 cells assessed as calcium mobilization relative to baseline; assay type: functional, cell-based; procedure, shortened: as §1
T2 sequence (whole entry): T1 sequence (Q8BZP8 whole entry)

Structure (SMILES) | EC50 [1] | Emax [2]
CSCC[C@H](NC(=O)CNC(=O)[C@@H](NC(=O)CNC(=O)[C@@H](NC(=O)CNC(=O)[C@H](CC(N)=O)NC(=O)[C@H](CCCNC(=N)N)NC(=O)[C@H](Cc1ccccc1)NC(=O)[C@H](C)N)C(C)C)[C@@H](C)O)C(=O)N[C@@H](CCCCN)C(=O)N[C@@H](CCCCN)C(=O)N[C@H](C(=O)N[C@@H](CO)C(=O)N[C@@H](Cc1ccccc1)C(=O)N[C@@H](CCC(N)=O)C(=O)N[C@@H](CCCNC(=N)N)C(=O)N[C@@H](C)C(=O)N[C@@H](CCCCN)C(=O)N[C@@H](CO)C(=O)O)[C@@H](C)O (H-AFRNGVGTGMKKTSFQRAKS-OH) | 26.3 nM | 182%
CSCC[C@H](NC(=O)CNC(=O)[C@@H](NC(=O)CNC(=O)[C@@H](NC(=O)[C@H](C)NC(=O)[C@H](CC(N)=O)NC(=O)[C@H](CCCNC(=N)N)NC(=O)[C@H](Cc1ccccc1)NC(=O)[C@@H](N)CO)C(C)C)[C@@H](C)O)C(=O)N[C@@H](CCCCN)C(=O)N[C@@H](CCCCN)C(=O)N[C@H](C(=O)N[C@@H](CO)C(=O)N[C@@H](Cc1ccccc1)C(=O)N[C@@H](CCC(N)=O)C(=O)N[C@@H](CCCNC(=N)N)C(=O)N[C@@H](C)C(=O)N[C@@H](CCCCN)C(=O)N[C@@H](CO)C(=O)O)[C@@H](C)O (H-SFRNAVGTGMKKTSFQRAKS-OH) | 24.5 nM | 178%
CSCC[C@H](NC(=O)[C@H](C)NC(=O)[C@@H](NC(=O)[C@H](C)NC(=O)[C@@H](NC(=O)CNC(=O)[C@H](CC(N)=O)NC(=O)[C@H](CCCNC(=N)N)NC(=O)[C@H](Cc1ccccc1)NC(=O)[C@@H](N)CO)C(C)C)[C@@H](C)O)C(=O)N[C@@H](CCCCN)C(=O)N[C@@H](CCCCN)C(=O)N[C@@H](C)C(=O)N[C@@H](CO)C(=O)N[C@@H](Cc1ccccc1)C(=O)N[C@@H](CCC(N)=O)C(=O)N[C@@H](CCCNC(=N)N)C(=O)N[C@@H](C)C(=O)N[C@@H](CCCCN)C(=O)N[C@@H](CO)C(=O)O (H-SFRNGVATAMKKASFQRAKS-OH) | – | 69%
CSCC[C@H](NC(=O)[C@H](C)NC(=O)[C@@H](NC(=O)CNC(=O)[C@@H](NC(=O)CNC(=O)[C@H](CC(N)=O)NC(=O)[C@H](CCCNC(=N)N)NC(=O)[C@H](Cc1ccccc1)NC(=O)[C@@H](N)CO)C(C)C)[C@@H](C)O)C(=O)N[C@@H](CCCCN)C(=O)N[C@@H](CCCCN)C(=O)N[C@@H](C)C(=O)N[C@@H](CO)C(=O)N[C@@H](Cc1ccccc1)C(=O)N[C@@H](CCC(N)=O)C(=O)N[C@@H](CCCNC(=N)N)C(=O)N[C@@H](C)C(=O)N[C@@H](CCCCN)C(=O)N[C@@H](CO)C(=O)O (H-SFRNGVGTAMKKASFQRAKS-OH) | 15.1 nM | 191%
CSCC[C@H](NC(=O)CNC(=O)[C@@H](NC(=O)CNC(=O)[C@@H](NC(=O)CNC(=O)[C@H](CC(N)=O)NC(=O)[C@H](CCCNC(=N)N)NC(=O)[C@H](Cc1ccccc1)NC(=O)[C@@H](N)CO)C(C)C)[C@@H](C)O)C(=O)N[C@@H](CCCCN)C(=O)N[C@@H](CCCCN)C(=O)N[C@@H](C)C(=O)N[C@@H](CO)C(=O)N[C@@H](Cc1ccccc1)C(=O)N[C@@H](CCC(N)=O)C(=O)N[C@@H](CCCNC(=N)N)C(=O)N[C@@H](C)C(=O)N[C@@H](CCCCN)C(=O)N[C@@H](CO)C(=O)O (H-SFRNGVGTGMKKASFQRAKS-OH) | 19.1 nM | 172%
CSCC[C@H](NC(=O)CNC(=O)[C@@H](NC(=O)CNC(=O)[C@@H](NC(=O)CNC(=O)[C@@H]1CCCN1C(=O)[C@H](CCCNC(=N)N)NC(=O)[C@H](Cc1ccccc1)NC(=O)[C@@H](N)CO)C(C)C)[C@@H](C)O)C(=O)N[C@@H](CCCCN)C(=O)N[C@@H](CCCCN)C(=O)N[C@H](C(=O)N[C@@H](CO)C(=O)N[C@@H](Cc1ccccc1)C(=O)N[C@@H](CCC(N)=O)C(=O)N[C@@H](CCCNC(=N)N)C(=O)N[C@@H](C)C(=O)N[C@@H](CCCCN)C(=O)N[C@@H](CO)C(=O)O)[C@@H](C)O (H-SFRPGVGTGMKKTSFQRAKS-OH) | 158 nM | –
CSCC[C@H](NC(=O)CNC(=O)[C@@H](NC(=O)CNC(=O)[C@@H](NC(=O)CNC(=O)[C@H](CC(N)=O)NC(=O)[C@H](CCCNC(=N)N)NC(=O)[C@H](Cc1ccccc1)NC(=O)C(C)(C)N)C(C)C)[C@@H](C)O)C(=O)N[C@@H](CCCCN)C(=O)N[C@@H](CCCCN)C(=O)N[C@H](C(=O)N[C@@H](CO)C(=O)N[C@@H](Cc1ccccc1)C(=O)N[C@@H](CCC(N)=O)C(=O)N[C@@H](CCCNC(=N)N)C(=O)N[C@@H](C)C(=O)N[C@@H](CCCCN)C(=O)N[C@@H](CO)C(=O)O)[C@@H](C)O (H-[Aib]FRNGVGTGMKKTSFQRAKS-OH) | 6.76 nM | 184%

The next lines start with the values.

EC50 [1] | Emax [2] | Structure (SMILES)
21.4 nM | 172% | CSCC[C@H](NC(=O)[C@@H](C)NC(=O)[C@@H](NC(=O)CNC(=O)[C@@H](NC(=O)CNC(=O)[C@H](CC(N)=O)NC(=O)[C@H](CCCNC(=N)N)NC(=O)[C@H](Cc1ccccc1)NC(=O)[C@@H](N)CO)C(C)C)[C@@H](C)O)C(=O)N[C@@H](CCCCN)C(=O)N[C@@H](CCCCN)C(=O)N[C@H](C(=O)N[C@@H](CO)C(=O)N[C@@H](Cc1ccccc1)C(=O)N[C@@H](CCC(N)=O)C(=O)N[C@@H](CCCNC(=N)N)C(=O)N[C@@H](C)C(=O)N[C@@H](CCCCN)C(=O)N[C@@H](CO)C(=O)O)[C@@H](C)O
23.4 nM | 164% | CSCC[C@H](NC(=O)CNC(=O)[C@@H](NC(=O)[C@@H](C)NC(=O)[C@@H](NC(=O)CNC(=O)[C@H](CC(N)=O)NC(=O)[C@H](CCCNC(=N)N)NC(=O)[C@H](Cc1ccccc1)NC(=O)[C@@H](N)CO)C(C)C)[C@@H](C)O)C(=O)N[C@@H](CCCCN)C(=O)N[C@@H](CCCCN)C(=O)N[C@H](C(=O)N[C@@H](CO)C(=O)N[C@@H](Cc1ccccc1)C(=O)N[C@@H](CCC(N)=O)C(=O)N[C@@H](CCCNC(=N)N)C(=O)N[C@@H](C)C(=O)N[C@@H](CCCCN)C(=O)N[C@@H](CO)C(=O)O)[C@@H](C)O
23.4 nM | 164% | CSCC[C@H](NC(=O)[C@H](C)NC(=O)[C@@H](NC(=O)CNC(=O)[C@@H](NC(=O)CNC(=O)[C@H](CC(N)=O)NC(=O)[C@H](CCCNC(=N)N)NC(=O)[C@H](Cc1ccccc1)NC(=O)[C@@H](N)CO)C(C)C)[C@@H](C)O)C(=O)N[C@@H](CCCCN)C(=O)N[C@@H](CCCCN)C(=O)N[C@H](C(=O)N[C@@H](CO)C(=O)N[C@@H](Cc1ccccc1)C(=O)N[C@@H](CCC(N)=O)C(=O)N[C@@H](CCCNC(=N)N)C(=O)N[C@@H](C)C(=O)N[C@@H](CCCCN)C(=O)N[C@@H](CO)C(=O)O)[C@@H](C)O
– | 129% | CSCC[C@H](NC(=O)CNC(=O)[C@@H](NC(=O)[C@H](C)NC(=O)[C@@H](NC(=O)CNC(=O)[C@H](CC(N)=O)NC(=O)[C@H](CCCNC(=N)N)NC(=O)[C@H](Cc1ccccc1)NC(=O)[C@@H](N)CO)C(C)C)[C@@H](C)O)C(=O)N[C@@H](CCCCN)C(=O)N[C@@H](CCCCN)C(=O)N[C@H](C(=O)N[C@@H](CO)C(=O)N[C@@H](Cc1ccccc1)C(=O)N[C@@H](CCC(N)=O)C(=O)N[C@@H](CCCNC(=N)N)C(=O)N[C@@H](C)C(=O)N[C@@H](CCCCN)C(=O)N[C@@H](CO)C(=O)O)[C@@H](C)O
10.2 nM | 190% | CSCC[C@H](NC(=O)C(C)(C)NC(=O)[C@@H](NC(=O)CNC(=O)[C@@H](NC(=O)CNC(=O)[C@H](CC(N)=O)NC(=O)[C@H](CCCNC(=N)N)NC(=O)[C@H](Cc1ccccc1)NC(=O)[C@@H](N)CO)C(C)C)[C@@H](C)O)C(=O)N[C@@H](CCCCN)C(=O)N[C@@H](CCCCN)C(=O)N[C@H](C(=O)N[C@@H](CO)C(=O)N[C@@H](Cc1ccccc1)C(=O)N[C@@H](CCC(N)=O)C(=O)N[C@@H](CCCNC(=N)N)C(=O)N[C@@H](C)C(=O)N[C@@H](CCCCN)C(=O)N[C@@H](CO)C(=O)O)[C@@H](C)O (H-SFRNGVGT[Aib]MKKTSFQRAKS-OH)
– | 14% | CSCC[C@H](NC(=O)CNC(=O)[C@@H](NC(=O)C(C)(C)NC(=O)[C@@H](NC(=O)CNC(=O)[C@H](CC(N)=O)NC(=O)[C@H](CCCNC(=N)N)NC(=O)[C@H](Cc1ccccc1)NC(=O)[C@@H](N)CO)C(C)C)[C@@H](C)O)C(=O)N[C@@H](CCCCN)C(=O)N[C@@H](CCCCN)C(=O)N[C@H](C(=O)N[C@@H](CO)C(=O)N[C@@H](Cc1ccccc1)C(=O)N[C@@H](CCC(N)=O)C(=O)N[C@@H](CCCNC(=N)N)C(=O)N[C@@H](C)C(=O)N[C@@H](CCCCN)C(=O)N[C@@H](CO)C(=O)O)[C@@H](C)O (H-SFRNGV[Aib]TGMKKTSFQRAKS-OH)
28.2 nM | 90% | CSCC[C@H](NC(=O)CNC(=O)[C@@H](NC(=O)CNC(=O)[C@@H](NC(=O)[C@@H](C)NC(=O)[C@H](CC(N)=O)NC(=O)[C@H](CCCNC(=N)N)NC(=O)[C@H](Cc1ccccc1)NC(=O)[C@@H](N)CO)C(C)C)[C@@H](C)O)C(=O)N[C@@H](CCCCN)C(=O)N[C@@H](CCCCN)C(=O)N[C@H](C(=O)N[C@@H](CO)C(=O)N[C@@H](Cc1ccccc1)C(=O)N[C@@H](CCC(N)=O)C(=O)N[C@@H](CCCNC(=N)N)C(=O)N[C@@H](C)C(=O)N[C@@H](CCCCN)C(=O)N[C@@H](CO)C(=O)O)[C@@H](C)O (H-SFRN[dA]VGTGMKKTSFQRAKS-OH)
